High-throughput results from PubChem BioAssay.
Apaf-1 act: activators of human Apaf-1 apoptosome. Apaf-1 apoptosome caspase-3 activation, DEVD-Rh110 fluorescence; active compounds read low. activity change, negative = activation, % at 20 µM. 0.31% of 330,000 active. AID 489031;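 active = activity change at or below -40% at 20 µM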
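System: Reconstituted apoptosome of Apaf-1, cytochrome c, caspase-9, procaspase-3 | Reagent: dATP, cytochrome c, and (Z-DEVD)2-Rh110 caspase-3 substrate | Times: 30 min compound preincubation and 50 min reaction, both room temperature | Detection: Caspase-3-released Rh110 fluorescence, 540 nm emission, 480 nm excitation | Measure: Caspase-3 activity via Apaf-1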
Rh110 act interf: counter-screen for Apaf-1 activators: fluorescence interference; 980 tested, under 10 active; fluorescence interference (activity change), % at 20 µM, hits read low; Rh110 fluorescence interference, quenched caspase reaction, Ex480/Em540; shares compounds with Apaf-1 act;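 active = mean activity change at or below -40% when tested at 20 µM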
Apaf-1 act conf: confirmation of human Apaf-1 activators; shares compounds with Apaf-1 act; reconstituted apoptosome caspase-3 activity, DEVD-Rh110 fluorescence; active compounds read low; activity change, negative = activation, % at 20 µM; 5% of 980 active; AID 504617;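 active = mean activity change at or below -40%, meaning activation of 40% or more, at 20 µM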
Apaf1 act interf: shows fluorescence interference in the Apaf-1 activator assay format; shares compounds with Apaf-1 act; fluorescence interference counterscreen; EC50, µM; 55 tested, under 10 active; call rule not given here
An asterisk follows results filed as active; . = not tested or not shown. Only a sample is shown.

SMILES | Apaf-1 act | Rh110 act interf | Apaf-1 act conf | others
CCN1CCN(Cc2ccc(NC(=O)c3cc(NC(=O)C4=NN(c5ccccc5)C(=O)C4)cc(OC)c3)cc2C(F)(F)F)CC1 | 51 | . | .
CC/C(=C(\c1ccc(O)cc1)c1ccc(OCCN(C)C)cc1)c1ccccc1 | 65 | . | .
CCOC(=O)C1=C(CN2CCN(c3ccc(F)cc3)CC2)NC(=O)NC1c1cccs1 (stereo not given) | 41 | . | .
COc1ccc2[nH]c(=O)c(CNc3ccccc3OC)cc2c1 | 51 | . | .
CC(=O)N(C1=C(N2CCOCC2)C(=O)c2ccccc2C1=O)c1ccc(C(=O)O)cc1 | 59 | . | .
CC(=O)c1c(-c2ccccc2)c2cc(Cl)ccc2[nH]c1=O | -49* | -2 | 8
COc1ccc(OC)c2sc(N(CCCN(C)C)C(=O)c3ccc(S(=O)(=O)N4CCc5ccccc5C4)cc3)nc12 | 55 | . | .
CCCCCc1cc(=O)oc2c(C(CCN3CCCC3)c3cc(OC)c(OC)c(OC)c3)c(OC)cc(OC)c12 (stereo not given) | 50 | . | .
COc1cc(OC)c2c(-c3cccc(-c4ccc(CO)cc4)c3)cc(=O)oc2c1 | 42 | . | .
O=C(NC1CC2CCCC(C1)N2S(=O)(=O)c1ccccc1)c1ccco1 (stereo not given) | 42 | . | .
N#Cc1ccc(C23CC4(C2)[C@H](CN(Cc2ccc(-c5ccccc5)cc2)[C@@H]4c2ccccc2)C3c2ccc(C(F)(F)F)cc2)cc1 (stereo not given in full) | 45 | . | .
O=C(OCc1cc(Cl)ccc1OC(F)F)c1ccc([N+](=O)[O-])o1 | 66 | . | .
Cc1ccc(NC(=O)c2ncn(CC(=O)N[C@H](CO)Cc3c[nH]c4ccccc34)n2)cc1C | 74 | . | .
NC1=NC[C@H](CC2CCCCC2)N1CCc1cc(C(F)(F)F)cc(C(F)(F)F)c1 | 74 | . | .
CN(CC(=O)Nc1ccc(F)cc1)C(=O)C1CC(=O)N(Cc2ccccc2)C1 (stereo not given) | 44 | . | .
Cn1c(SCC(=O)NNC(=O)c2ccccc2)nnc1C(F)(F)F | -97* | -2 | 8
CCc1ccc(S(=O)(=O)Nc2cc(SCC(=O)O)c(O)c3ccccc23)cc1 | 71 | . | .
O=[N+]([O-])c1cccc(C2(O)COc3ccccc3O2)c1 (stereo not given) | -83* | 5 | 11
Cc1cc(-c2nnc(CCC(=O)NC(C)(C)C34CC5CC(CC(C5)C3)C4)o2)no1 | -55* | 8 | 5
CS(=O)(=O)N(CC(=O)Nc1c(F)cccc1F)Cc1ccccc1 | -59* | 7 | 14
C#CCOCCOCCOCCNc1nc(N2CCN(C(=O)[C@H](CCCCN)n3cc([C@@H](N)[C@H](C)CC)nn3)CC2)nc(N2CCN(C(=O)[C@H](CCCCN)n3cc([C@@H](N)CC(N)=O)nn3)CC2)n1 | 44 | . | .
COc1ccc(OCc2cc(C(=O)N3CCSCC3)no2)c(Cl)c1 | -153* | 7 | 13
CC(=O)Nc1ccc(NC(=O)C2CCCN2C(=O)Nc2ccc(F)cc2)cc1 (stereo not given) | -208* | 4 | 15
CCCCCCCCCCOC(=O)Cn1c(COc2ccc(Cl)cc2)[n+](C)c2ccccc21 | 85 | . | .
C#CCOCCOCCOCCNc1nc(N2CCN(C(=O)CCCCCCCCCCNC(=O)[C@@H](CCC(=O)O)n3cc(CCCCCN)nn3)CC2)nc(N2CCN(C(=O)CCCCCCCCCCNC(=O)[C@H]([C@@H](C)CC)n3cc(CCCCCN)nn3)CC2)n1 | 61 | . | .
SMILES | Apaf-1 act | Rh110 act interf | Apaf-1 act conf | others
CC(C)NC[C@@H](O)c1ccc(O)c(O)c1 | 43 | . | .
O=C(O)c1ccc(S(=O)(=O)/N=C2\C=C(Nc3ccccc3F)C(=O)c3ccccc32)cc1 | 96 | . | .
CC(C)(C)c1ccc(-c2nn(CCC#N)cc2/C=N/O)cc1 | 50 | . | .
CCCCCCCCCCCCCCCC(O)C(N)CO (stereo not given) | 80 | . | .
COc1ccc(CCNC(=O)CSc2nnc(C(C)N(C)C)n2Cc2ccccc2)cc1OC (stereo not given) | -60* | 22 | 15
COc1cccc(Cn2cnc3c(NS(=O)(=O)c4ccc(Cl)cc4Cl)c(C)c(C)cc32)c1 | -66* | 10 | 25
O=c1[nH]c(=O)c2nc3c4ccccc4c4ccccc4c3nc2[nH]1 | -43* | 6 | -19
COc1ccc(NC(=O)c2cc(-c3ccncc3)nc3ccc(Br)cc23)cc1OC | 45 | . | .
CN1CCN(C2=C(NS(=O)(=O)c3ccccc3)C(=O)c3ccccc3C2=O)CC1 | 79 | . | .
Cc1ccc(C(=O)N/C(=C\c2ccc(-c3ccccc3[N+](=O)[O-])o2)C(=O)NCCN(C)C)cc1 | 53 | . | .
CC(C)(C)NC(=O)[C@@H]1C[C@@H]2CCCC[C@@H]2CN1C[C@@H](O)[C@H](Cc1ccccc1)NC(=O)[C@H](CC(N)=O)NC(=O)c1ccc2ccccc2n1 | 35 | . | .
CC(C)OP(=O)(OC(C)C)C(Nc1ccccn1)c1ccc(F)cc1 (stereo not given) | 55 | . | .
CCC(=O)Nc1ccccc1C(=O)N1CCCC1 | -44* | -8 | 5
Cc1ccc(CN2CC(C(=O)N3CCN(S(=O)(=O)c4ccc(C)cc4C)CC3)CC2=O)cc1 (stereo not given) | 48 | . | .
O=[N+]([O-])c1cc(Br)c(O)c(C=Nc2ccc(N3CCOCC3)cc2)c1 | 68 | . | .
CCN(CC)CCNC(=O)c1ccc(NC(C)=O)cc1 | -2 | . | .
COCCCC1CCN(Cc2nc(-c3ccccc3)no2)CC1 | -51* | 7 | 11
COc1ccc(OC)c(NC(=S)N2CCN(C/C=C/c3ccccc3)CC2)c1 | -300* | 9 | 13
Oc1c(Br)cc(Br)cc1C=Nc1ccc2[nH]ncc2c1 | 84 | . | .
COc1ccc(N2C(=O)[C@@H]3[C@H](C2=O)[C@H]2c4ccccc4C=CN2[C@@H]3C(=O)Nc2ccccc2)cc1 | 67 | . | .
Cc1ccc(CN(C)C(=O)CSc2nnc3n2CCCCC3)c(C)c1 | -42* | -8 | 6
CC(=O)c1cc(F)c(N2CCN(CCC#N)CC2)cc1C | -456* | 9 | 13
CCCCCCOC(=O)C(C#N)c1nc2ccccc2nc1N1CCN(CC)CC1 (stereo not given) | 42 | . | .
CCCCN(CCCC)C(=S)N/N=C/c1c(C)[nH]n(-c2ccccc2)c1=O | 57 | . | .
CN(C)CCCNC(=O)C[C@H]1C[C@H](C(=O)N2CCCCC2)[C@@]2(C)c3[nH]c4cc(-c5ccco5)ccc4c3CCN2C1=O | 42 | . | .
SMILES | Apaf-1 act | Rh110 act interf | Apaf-1 act conf | others
COC(=O)C1=C(N)OC2=C(C(=O)CC(C)(C)C2)C1c1cccnc1 (stereo not given) | -308* | 6 | 12
C#CC(CC)(CC)NC(=O)/C=C/C(=O)O | -566* | 7 | 11
O=C1Cc2ccccc2C(=O)N1CCc1ccccc1 | 79 | . | .
CCC1CCCCN1CCCNC(=O)CC1Oc2ccc(C)cc2NC1=O (stereo not given) | -93* | 8 | 11
CN1/C(=N\O)c2cccc3cccc1c23 | 86 | . | .
CCN1CCN(c2ccc(S(=O)(=O)N3CCCCC3)cc2NC(=O)COc2ccc(Cl)c(C)c2)CC1 | 45 | . | .
CCN1CCN(C2=C(NS(=O)(=O)c3ccc(Br)cc3)C(=O)c3ccccc3C2=O)CC1 | 88 | . | .
Oc1ccc(Br)cc1CNc1cccc2cccnc12 | 90 | . | .
Cc1ccc(NC2=C(NCCO)C(=O)c3ccccc3C2=O)cc1 | 78 | . | .
